Laboratory results published in ChEMBL document CHEMBL4513216, “Probing the Open Global Health Chemical Diversity Library for Multistage-Active Starting Points for Next-Generation Antimalarials” (ACS Infect Dis, 2020).

Test: Toxicity liver stage against HepG2, at 10uM
Assay type: cell-based
Design: test concentration 10 uM, cell line HepG2-A16-CD81EGFP
Details: human, HepG2-A16-CD81EGFP cells; read-out: INHIBITION
Procedure, shortened: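 Uninfected HepG2-A16-CD81EGFP cells, 3 × 10^3 per well, 1536-well, plated on prespotted compound at 10 μM final, parasite-free screening media added to match infected plates; puromycin 10 μM positive, DMSO 0.5% negative; run in parallel with 48 h PbLuc assay at 37 °C, 5% CO2; viability by CellTiter-Glo luminescence, normalized to controls.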

| Compound | cytotoxicity at 10 µM [%] |
| --- | --- |
| O=C(NC[C@H]1OC[C@@H](NCc2ccccc2)[C@@H]1O)Nc1ccccc1 | 1.97 |
| COCCNC(=O)c1nc(NS(=O)(=O)c2ccccc2)sc1C | 9.18 |
| Cc1nc(C(=O)N2CCN(S(C)(=O)=O)CC2)c(-c2cccc(F)c2)s1 | 1.37 |
| Cc1cc(NC(=O)Cn2cnc(-c3cccs3)cc2=O)sn1 | 0.0962 |
| COc1ncc(NS(=O)(=O)c2ccc(F)cc2F)cn1 | -3.96 |
| O=C(NCCSCc1ccco1)c1ccc(N2CCOCC2)cc1 | -0.971 |
| O=C(c1cccnc1)N1CCc2[nH]nc(Nc3ccccc3)c2C1 | 6.83 |
| CC(C)CN(CC(=O)O)C(=O)c1ccc(F)cc1 | -2.83 |
| COC(=O)CN(C(=O)c1ccc(Cl)o1)c1cccc(F)c1 | 6.11 |
| Cc1ncc2c(n1)CN(c1ncnc3[nH]ccc13)CC2 | -8.92 |
| CCn1cc(C(=O)N2CCCN(c3cccnn3)CC2)c2ccccc21 | -0.418 |
| CCN1CCCN(c2ccc(-n3ccc(C)n3)nn2)CC1 | -0.553 |
| O=C(c1ccc2c(c1)OCCCO2)N1CCCCC1C1OCCO1 (stereo not given) | -0.158 |
| CCN1CCN(c2ccc(F)cc2C(C)NCc2ccnn2C)CC1 (stereo not given) | -8.33 |
| Cc1cccc(-c2nnc(C(C)NCCn3cc(C)cn3)o2)c1 (stereo not given) | -8.32 |
| Cc1ccc(CN(C(=O)c2cccc(NC(N)=O)c2)C2CC2)o1 | 2.69 |
| O=c1cc(CN2CCC(CCc3ccc(O)cc3)CC2)[nH]c(=O)[nH]1 | -0.885 |
| O=C(CNC(=O)C1CCCC1)NCC(O)c1ccc2ccccc2c1 (stereo not given) | 0.587 |
| COc1ccc(C(C#N)NC(=O)Cc2ccc(F)c(F)c2)c(OC)c1 (stereo not given) | 21.6 |
| COCc1c(Cl)cccc1NC(=O)NCc1cccc(N(C)C)n1 | 0.217 |
| O=C(CCN1CCSCC1c1ccccc1)N1CCOCC1 (stereo not given) | -12.5 |
| Cn1cc(-c2ncc3c(c2C(=O)O)CCN(CC2CCOC2)C3)cn1 (stereo not given) | -94.6 |
| CC(C)C(=O)N1CCC2(COCc3cnc(-c4cccnc4)nc32)C1 (stereo not given) | -102 |

| Compound | cytotoxicity at 10 µM [%] |
| --- | --- |
| CC(C)Cn1cncc1CNC1CCCNC1 (stereo not given) | -0.391 |
| COc1cccc(CN2CC(=O)N(c3ccccc3C)CC2C)c1OC (stereo not given) | 2.24 |
| CC(C)=CCN1CCN(C(=O)c2cc(C(C)C)on2)[C@H]2CS(=O)(=O)C[C@H]21 | 3.54 |
| CNc1nc(C(=O)N2CCC3(CCCN(C)C3=O)C2)cs1 (stereo not given) | -8.57 |
| COc1ccc(S(=O)(=O)N[C@H]2CN(C(C)=O)C[C@@H]2C(C)C)cc1F | -0.277 |
| CCc1cnc(C)nc1NC(CC)c1cnn(C)c1 (stereo not given) | -11.7 |
| CSCc1noc(Cn2ncn3cccc3c2=O)n1 | 4.44 |
| O=C(O)[C@@H]1CN(C(=O)CC2CCCC2)C[C@H]1c1ccc(F)cc1 | -10.2 |
| COCCOc1cccc(CNC(=O)CN2CCN(C)CC2C)c1 (stereo not given) | -4.07 |
| Cc1ccc(C(=O)N(C)Cc2ccc3c(c2)OCO3)c(=O)[nH]1 | -12 |
| Cc1noc(C)c1CC(=O)N1CCC(Nc2cccnn2)CC1 | -15.8 |
| c1cnnc(NCC2CN(Cc3cccc4c3OCCO4)CCO2)c1 (stereo not given) | -9.93 |
| CC(C)CN1CCC(C(=O)Nc2cc(C(F)(F)F)c[nH]c2=O)CC1 | -11.3 |
| CC(C)(C)c1nnc(CN2CCCC2c2noc(C3CC3)n2)o1 (stereo not given) | -2.75 |
| CCc1nc(C2CCCN2C(=O)CCc2cccs2)no1 (stereo not given) | -3.19 |
| CC(C)c1nc(C2CCCN2CC(=O)N2CCc3ccccc32)no1 (stereo not given) | -5.84 |
| OC(COCc1cccs1)CN1CCC(c2ccn[nH]2)CC1 (stereo not given) | -2.66 |
| COc1cccc(-n2c(C)cc(C(=O)O)c2C)c1 | -8.65 |
| c1cnn(CC2CN(Cc3noc(C4CC4)n3)CCO2)c1 (stereo not given) | -0.842 |
| O=C(c1ccc2c(c1)CCCC2)N1CCOCC1c1ncon1 (stereo not given) | -7 |
| Cn1ccc(CN2CCC3(CCCN3CC3CC3)CC2)n1 | -92.4 |
| O=C(NCc1cccs1)[C@H]1CO[C@H]2CCN(C3CCCC3)C[C@H]2C1 | -110 |
